Most compounds without a hit are left out; they make up all but 1.5% or so of the library.
NR2E3 ag-1: agonists of human NR2E3 nuclear receptor | Q9Y5X4 | CHO-S Gal4-NCOR/VP16-NR2E3 two-hybrid, luciferase | inhibition of corepressor binding, % at 3.98 µM | 360,000 tested, 0.35% active | AID 602229;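 active = inhibition above the mean of all tested compounds plus 3 SD, cut at about 70% in these data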;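 also: 0% = DMSO with NR2E3 transfected cells and 100% = cells lacking NR2E3 construct; higher means lower luciferase signal from less NR2E3 corepressor binding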
Target sequence (Q9Y5X4 whole entry, looked up, the tested form may be a part): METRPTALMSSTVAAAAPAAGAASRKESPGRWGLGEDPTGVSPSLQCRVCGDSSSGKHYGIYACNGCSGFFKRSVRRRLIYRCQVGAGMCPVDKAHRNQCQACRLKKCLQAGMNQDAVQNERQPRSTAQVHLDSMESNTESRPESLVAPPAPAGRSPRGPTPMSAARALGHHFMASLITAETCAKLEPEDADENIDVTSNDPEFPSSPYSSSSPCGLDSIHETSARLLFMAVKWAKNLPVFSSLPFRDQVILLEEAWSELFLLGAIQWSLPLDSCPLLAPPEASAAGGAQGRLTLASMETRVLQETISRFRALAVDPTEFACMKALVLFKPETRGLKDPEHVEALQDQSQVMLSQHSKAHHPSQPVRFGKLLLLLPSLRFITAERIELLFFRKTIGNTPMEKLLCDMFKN
NR2E3 ag-2: activates human photoreceptor nuclear receptor NR2E3. GST-NR2E3/biotin-RetCOR TR-FRET, 1536-well. inhibition of corepressor binding, % at 4.78 µM. 320,000 tested, 0.12% active. AID 2300;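 active = percent inhibition above the cutoff of mean plus 3 SD of all tested compounds, set per screening campaign, cut at about 20% in these data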;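 also: 0% = DMSO wells and 100% = biotin wells as full block of FRET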
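Test system – NR2E3–RetCOR corepressor complex · Quantity – NR2E3 fusion 1.35 nM · Buffer or medium – Tris pH 7.5 · Incubation – Compound–protein incubation for 5 h at 4 °C · Technique – TR-FRET, Eu(K)-anti-GST donor, streptavidin-D2 acceptor, ex 340, em 617/671 nm · Evaluation – percent inhibition of 671/617 nm emission ratio versus biotin and DMSO controls · Plate – 1536-well format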
PG9 binder: small molecules binding HIV-1 gp120 antibody PG9 | TR-FRET gp120-PG9 antibody binding | inhibition, % at 6.7 µM | 360,000 tested, 0.43% active | AID 624416; in the data active = inhibition above about 8.5%
Rev-erbA mod: Rev-erb alpha (human) modulation; activity, % at 10 µM; 370,000 tested, 0.79% active; Rev-erbα–FITC-DNA binding, fluorescence polarization, 90 min; AID 1259318;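 active = activity above about 14%, limit read from the data; passing the limit was not always enough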;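 also: 0% = DMSO wells with 35 nM protein and 100% = DMSO wells with 750 nM protein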
NR2E3 ag confirm: confirmation of human NR2E3 agonists; shares compounds with NR2E3 ag-1; CHO-S mammalian two-hybrid NR2E3-NCOR, luciferase luminescence; inhibition, % at 3.98 µM; 2,300 tested, 51% active; AID 624378;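 active = average inhibition above a cutoff equal to the mean inhibition of all tested compounds plus one SD, cut at about 70% in these data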;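 also: 0% = DMSO in NR2E3 cells and 100% = DMSO in cells lacking NR2E3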
VP16 counter: GAL4-VP16 reporter inhibition in NR2E3 agonist counterscreen | shares compounds with NR2E3 ag-1 | CHO-S GAL4-VP16 luciferase reporter, luminescence | inhibition, % at 3.98 µM | 2,300 tested, 29% active | AID 624379;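 active = mean inhibition above a cutoff equal to the average over all tested compounds plus one standard deviation, cut at about 70% in these data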;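 also: luciferase from a UAS reporter driven by GAL4-VP16 transactivation; 0% = DMSO with VP16-transfected cells and 100% = DMSO with cells lacking VP16; higher means less reporter light so more repression of VP16 activity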
Numbers without * were called inactive; nt = no result given.

SMILES	NR2E3 ag-1	NR2E3 ag-2	PG9 binder	Rev-erbA mod	NR2E3 ag confirm	VP16 counter
OC(c1ccccc1)(c1ccccc1)C1CCN(CCCOc2ccc(Br)cc2)CC1	nt	nt	nt	0	nt	nt
CC(C)(C)c1ccc(-n2ncc3c2CCCC3NC(=O)C2(C(N)=O)CC2)cc1 (stereo not given)	100*	-2	-2	-6	92*	81*
CCN(c1ccccc1)S(=O)(=O)c1ccc(C(=O)Nc2nnc(COC)o2)cc1	20	4	0	-5	nt	nt
CCn1cc(C(=O)NC2CCCc3c2cnn3-c2cccc(C)c2C)cn1 (stereo not given)	105*	0	0	1	95*	88*
COc1ccc(Cl)cc1Cn1c(C)c(C(=O)NCc2cccc(Cl)c2)sc1=O	76*	nt	-3	-8	75*	4
CC[n+]1ccccc1/C=C/c1ccc(N(C)C)cc1	-7	nt	-16	16	nt	nt
COC(=O)[C@]12C[C@H](CC(=O)NCC3CCCCC3)C(=O)N(CCc3ccc(OC)c(OC)c3)C1=C[C@H](C(C)(C)C)O[C@@H]2C	nt	nt	2	3	nt	nt
CC(=O)c1ccc(N2CCN(C(=S)Nc3ccccc3F)CC2)cc1	-9	0	-2	4	nt	nt
Cc1nc2c(-c3ccccc3)cnn2c(N)c1-c1ccccc1	74*	nt	-2	-5	55	-6
NS(=O)(=O)c1ccc(N2CCCCS2(=O)=O)cc1	nt	nt	nt	2	nt	nt
Cc1ccc([C@@H]2CC=C(C(=O)O)[C@H](c3ccc(C(C)(C)C)cc3)N2S(=O)(=O)c2ccc(C)cc2)cc1	98*	nt	-1	-8	88*	41
Cc1cc(C(=O)NC2CCCc3c2cnn3-c2ccc(C(C)(C)C)cc2)nn1C (stereo not given)	101*	-5	-1	4	94*	82*
Nc1ncnc2c1ncn2[C@@H]1O[C@H](CO)[C@H](O)C1O (stereo not given in full)	nt	nt	nt	3	nt	nt
CC(C)C[C@@H](CN1CCC[C@@H]1CN1C(=S)NC[C@@H]1Cc1ccc(O)cc1)N1C[C@H](Cc2ccccc2)N(CCc2ccccc2)C1=S	53	nt	nt	nt	-3	25
Cn1cc(SCC(=O)Nc2nc3ccccc3s2)c2ccccc21	48	-3	-1	-6	69	-1
Cc1c(C#N)c2ncn(CCCN(C)C)c(=O)c2n1-c1ccccc1	90*	2	0	1	-9	-10
O=S(=O)(c1ccc(Cl)nc1)N1CCC(Cc2ccccc2)CC1	33	nt	0	0	nt	nt
Cc1ccc2sc(N3CCN(C(=O)C4=COCCO4)CC3)nc2c1C	59	-1	1	-7	60	38
CCn1c2ccccc2c2cc(NC(=O)c3cc(OC)cc(OC)c3)ccc21	51	3	-1	5	-4	9
CC(C)(C)c1ccc(-n2ncc3c2CCCC3NC(=O)CN2CCCCC2=O)cc1 (stereo not given)	58	-5	-1	-4	15	39
Cc1c2ccccc2cc[n+]1CCCS(=O)(=O)[O-]	12	1	-1	0	nt	nt
CCCNC(=O)CSCc1nc(-c2ccc(SC)cc2)oc1C	82*	1	0	-5	78*	79*
CC(=O)N1CCc2cc(S(=O)(=O)N3CCc4ccccc43)ccc21	74*	2	0	3	51	47
Cc1occc1C(=O)N1CCN(c2ccc(Cl)c(Cl)c2)CC1	54	4	1	1	81*	58
CCCCN(CCCC)c1ccc(C(=O)c2ccccc2C(=O)O)c(O)c1	50	-1	-1	-2	9	33
SMILES	NR2E3 ag-1	NR2E3 ag-2	PG9 binder	Rev-erbA mod	NR2E3 ag confirm	VP16 counter
O[C@@H](COc1cccc2ncccc12)CN1CCN(C2c3ccccc3[C@@H]3[C@H](c4ccccc42)C3(F)F)CC1 (stereo not given in full)	nt	nt	nt	-2	nt	nt
COc1cccc(OCc2cc(C(=O)N3CCC(c4ccncc4)CC3)no2)c1	85*	0	0	1	89*	80*
Cc1cc(C(=O)COC(=O)c2ccccc2NCCO)c(C)n1CC1CCCO1 (stereo not given)	13	1	-1	1	nt	nt
O=C(C[C@H]1C[C@H](C(=O)N2CCOCC2)[C@@]2(CCC3CCCC3)c3[nH]c4ccc(Cl)cc4c3CCN2C1=O)NCC12CC3CC(CC(C3)C1)C2	-19	nt	0	3	nt	nt
c1ccc(Cn2c(SCC3CCC3)nnc2-c2cccnc2)cc1	nt	nt	nt	0	nt	nt
Cc1ccccc1OCCn1cc(C(=S)N2CCCC2)c2ccccc21	-12	-2	-1	1	nt	nt
O=C(CSc1nnc(NC(=O)C2CC2)s1)NCc1ccccc1	68	2	-1	2	-25	-9
CCN1/C(=C/C(C)=C/c2sc3ccccc3[n+]2CC)Sc2ccccc21	92*	-18	-25	-10	100*	95*
COc1ccc(CNC(=O)c2ccc(Cl)c(S(=O)(=O)N3CCOCC3)c2)cc1OC	56	1	nt	nt	49	52
Cc1ccc(S(=O)(=O)Nc2ccccc2C(=O)Nc2nc(-c3ccc(F)cc3)cs2)cc1	94*	-3	-2	-2	98*	84*
CN1C2=N[C@H](c3cccc(C(F)(F)F)c3)CC(=O)N2/C(=C\c2ccccc2)[C@H]1c1ccccc1	nt	nt	nt	5	nt	nt
CCCCCCCCN1C(=O)[C@@H](CC(=O)NCc2cccs2)C[C@@]2(C(=O)OC)C1=C[C@H](C(C)C)O[C@@H]2C1CC1	nt	nt	nt	2	nt	nt
CC(C)(C)NCC(O)CSc1nc(-c2ccc(C(N)=O)s2)cs1 (stereo not given)	nt	nt	nt	9	nt	nt
CCOc1ccc(CCNC(=O)COC(=O)Cc2ccc(F)cc2)cc1OCC	59	2	2	9	22	13
O=C(CCSCCC(=O)Nc1ccccc1F)Nc1ccccc1F	3	-4	-1	-2	nt	nt
Cc1ccc(NC(=O)c2ccccc2NS(=O)(=O)c2ccc(Cl)s2)cc1	95*	1	-1	4	97*	79*
O=C(COC(=O)c1ccc(Cl)cc1O)Nc1cccnc1Cl	-43	-1	1	3	nt	nt
Cc1ccc2[nH]c(=O)c(CN(C)C(=O)c3cccs3)cc2c1	-15	1	-2	5	nt	nt
COCCn1c(C)cc(C(=O)COC(=O)c2ccccc2Br)c1C	79*	0	0	-3	26	35
N=C1SCC(=O)N1c1ncc(Cc2cccc(Cl)c2)s1	100*	nt	0	2	97*	42
O=C(Nc1nnc(SCc2c(Cl)cccc2Cl)s1)c1ccc2ncsc2c1	nt	-2	nt	nt	nt	nt
N#CC1=C(N)Oc2cc3ccccc3cc2C1c1cccs1 (stereo not given)	-59	4	-2	0	nt	nt
O=C(Nc1nnc(SCc2ccc(F)cc2)s1)c1ccccn1	65	nt	0	-1	49	5
